Screening data as filed in PubChem.
Furin inh: blocks human furin protease activity | P09958 | hit rate 0.061% among 220,000 | purified furin, fluorogenic substrate cleavage | inhibition, % at 20 µM or 30 µM; in the data active = inhibition above about 25%
Target sequence (P09958 108-714 limits assumed): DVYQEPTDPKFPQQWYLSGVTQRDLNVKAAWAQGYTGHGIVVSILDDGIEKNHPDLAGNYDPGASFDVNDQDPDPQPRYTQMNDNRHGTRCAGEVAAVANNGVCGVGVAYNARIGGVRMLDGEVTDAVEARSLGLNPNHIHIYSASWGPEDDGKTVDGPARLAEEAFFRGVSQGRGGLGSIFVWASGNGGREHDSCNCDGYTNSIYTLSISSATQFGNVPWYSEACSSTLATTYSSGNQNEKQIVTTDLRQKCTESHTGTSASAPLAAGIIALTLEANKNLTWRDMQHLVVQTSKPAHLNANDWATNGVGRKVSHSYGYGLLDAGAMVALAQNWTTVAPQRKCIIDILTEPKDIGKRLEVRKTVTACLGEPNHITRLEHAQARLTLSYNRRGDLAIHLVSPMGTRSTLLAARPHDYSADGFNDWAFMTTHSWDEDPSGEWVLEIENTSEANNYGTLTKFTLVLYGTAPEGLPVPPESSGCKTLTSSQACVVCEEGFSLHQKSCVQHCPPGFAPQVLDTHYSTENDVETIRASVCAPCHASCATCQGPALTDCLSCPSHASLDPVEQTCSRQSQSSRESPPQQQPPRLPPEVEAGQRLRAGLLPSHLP
INS promoter inh: TRM-6 insulin promoter activity inhibition. TRM-6 cells, insulin promoter-eGFP reporter, imaging; reporter expression induced with tamoxifen. inhibition, % at 2 µM. hit rate 0.9% among 130,000. AID 1273;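 active = inhibition above the mean plus 3 SD, with well images judged a real hit on visual review, cut at about 60% in these data, passing the limit was not always enough; inconclusive = inhibition over the cutoff but images rejected on review; inactive = inhibition not above the cutoff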
HSV replic up: HSV replication enhancement; maximum fold increase; hit rate 0.005% among 220,000; HSV replication augmentation in cells, fold increase; in the data active = maximum fold increase above about 1.5; inconclusive = no clear call, values can overlap the other calls; tested in PC3 cells
Ins promoter up: MIN6 insulin promoter up-regulation; MIN6 insulin promoter-GFP reporter, high-content imaging; hits give high values; hit rate 0.3% among 190,000; z-score at 5 µM;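 active = z-score above 3 at 5 µM with at least 500 cells counted in the well; inconclusive = wells under 500 cells, flagged as cytotoxic or low count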
Dynein cargo inh: blocks dynein driven cargo transport along microtubules; 3617.4 mouse cells, GR-EGFP nuclear translocation imaging; test concentration mostly 20 µM; stimulated with dexamethasone, 1 µM; hits give low values; z-score, hits read low; hit rate 0.47% among 220,000; AID 1381;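 active = plate z-score of nuclear minus cytoplasmic receptor signal below a set negative limit, without overly bright fluorescence or cell loss, cut at about -3.5 in these data, passing the limit was not always enough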;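 note: z-score of nuclear minus cytoplasmic ring GR-EGFP intensity difference per well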
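Buffer or medium: tetracycline-free induction medium containing charcoal-stripped FBS / Reagent: dexamethasone agonist, 1.0 µM final, for 30 min / Technique: automated 10x imaging of fixed Hoechst-stained cells / Times: induction 48 h, compound 1 h, agonist 30 min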
Autophagy mod: autophagy modulation, high-content screen | hit rate 0.98% among 190,000 | calls only at 10 µM (by protocol) | MEF GFP-LC3 puncta imaging; test concentration mostly 10 µM;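 active = percentage of spot-positive cells more than 3 SD above its plate mean, without a fluorescence outlier flag or 80% toxicity; inconclusive = no clear call, values can overlap the other calls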;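 note: spot-positive cell cutoff set from DMSO-treated cells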
Starred values were filed as active, the others as inactive; i = inactive; ? = inconclusive; nt = no result given; + = active, no number. The list is not random: actives were taken first. Their share in the collection is about 2%.

SMILES	Furin inh	INS promoter inh	HSV replic up	Ins promoter up	Dynein cargo inh	Autophagy mod
COc1ccc(/C=N/NC(=O)C(O)(c2ccccc2)c2ccccc2)cc1OC	-8	-7	i	-0.13	-0.47	i
CC(=O)c1ccccc1NCC(=O)Nc1ccc(C)cc1	-3	-5	i	0.65	1.4	i
CCCc1cc(=O)[nH]c(SCC(=O)NCCCC(=O)OCC)n1	-22	-11	i	3.1*	0.076	i
COc1cccc(-c2cc(C(F)(F)F)c3c(N)c(C#N)sc3n2)c1	-20	-62	nt	nt	-0.77	i
CCc1cn([C@H]2C[C@H](O)[C@@H](CO)O2)c(=O)[nH]c1=O	-4	-27	i	nt	-0.65	i
Cc1cc(Nc2cc(Cl)nc(Sc3ccc(NC(=O)C4CC4)cc3)n2)n[nH]1	nt	nt	i	nt	nt	nt
O=C(O)CN1C(=O)NC2NC(=O)NC21 (stereo not given)	-13	38	i	-0.6	-0.82	i
N#C/C(=C\C=C\c1ccccc1[N+](=O)[O-])c1nc(-c2ccc3c(c2)OCO3)cs1	-5	12	i	0.99	-0.78	+
COc1ccc(NC(=S)NC(NC(=O)c2ccc(Cl)cc2Cl)C(Cl)(Cl)Cl)c([N+](=O)[O-])c1 (stereo not given)	-9	-113	i	-1.1	-0.6	+
CCOc1ccc(N=C2NC(=O)S/C2=C\c2ccc(OC)cc2)cc1	-17	3	i	nt	-0.55	+
CCOc1ccccc1NC(=O)C(OC(=O)C1CC1)c1ccccc1 (stereo not given)	-19	nt	i	-0.86	-0.23	nt
O=c1[nH]c(=O)n([C@H]2C[C@H](O)[C@@H](CO)O2)cc1C(F)(F)F	-15	-5	i	nt	-0.63	+
CN(C)CC(CCC(CN(C)C)C(=O)c1ccccc1)C(=O)c1ccccc1 (stereo not given)	-24	nt	i	-1.9	-5*	nt
CC(=O)C1C(=O)CC(C)(O)C(C(C)=O)C1c1ccccc1 (stereo not given)	-6	-38	i	0.87	0.23	i
CC(=O)c1cc(C#N)c(SCC(=O)OC(C)C)nc1C	-4	93*	i	0.15	-0.5	i
CCN1/C(=C2\SC(=S)N(Cc3ccccc3)C2=O)Sc2ccccc21	0	nt	i	-0.1	0.23	+
C=CCN1C(=O)/C(=C2/Sc3ccc(OC)cc3N2C)SC1=NCc1ccccc1	-6	nt	i	1	0.099	+
COC(=O)c1ccc(C2C(C#N)=C(C)NC3=C2C(=O)CC(C)(C)C3)cc1 (stereo not given)	-49	0	i	0.86	0.55	i
C#CCn1c(=NC(=O)c2ccc(S(=O)(=O)N3CCc4ccccc4C3)cc2)sc2cc(S(N)(=O)=O)ccc21	-8	4	i	-0.17	-0.33	+
O=[N+]([O-])c1ccc(C(O)C23CN4CN(CN(C4)C2)C3)cc1 (stereo not given)	-22	nt	i	-0.42	0.79	i
CC1CCCN(c2nc3ccccc3nc2C(C#N)S(=O)(=O)c2cccs2)C1 (stereo not given)	-17	24	i	-0.23	-0.41	i
Cc1ccn2c(NC3CCCCC3)c(C)nc2c1	-30	nt	i	3.9*	0.11	i
CN(C)C(CNC(=O)c1ccc(S(=O)(=O)N(C)C)cc1)Cc1ccccc1 (stereo not given)	-16	nt	i	0.38	-0.55	+
Cc1c(C(=O)/C=C/N(C)C)nnn1-c1ccc(Cl)cc1C#N	3	nt	i	0	-0.044	nt
CCCCn1c(N(CCOC(C)=O)C(C)=O)nc2ccccc21	-3	89*	i	nt	1.6	i
SMILES	Furin inh	INS promoter inh	HSV replic up	Ins promoter up	Dynein cargo inh	Autophagy mod
COc1ccc(CN2CCN(Cc3ccon3)CC2CCO)c(C)c1C (stereo not given)	-19	nt	i	0.57	-0.21	nt
O=C(CCN1C(=O)c2ccc([N+](=O)[O-])cc2C1=O)Nc1nccs1	-23	nt	i	0.42	-0.49	+
Cc1cc(C)c(S(=O)(=O)Nc2ccnc(-c3cccnc3)n2)c(C)c1	-14	nt	i	0.45	-0.82	i
CC(C)(C)C1CCC(=NNC(=O)C(=O)NCc2ccco2)CC1 (stereo not given)	-18	nt	i	0.28	0.48	i
CCc1ccc(OCC(=O)NC(=S)Nc2ccc(F)cc2)c(Br)c1	-10	nt	i	-0.78	-0.3	i
COCCCN=C1NN=C(c2cc(C)n(Cc3ccccc3Cl)c2C)CS1	-8	-45	i	-0.65	0.1	+
C=CCn1c(=NC(=O)c2ccc(S(=O)(=O)N3CCc4ccccc4C3)cc2)sc2cc(S(N)(=O)=O)ccc21	-27	37	i	-0.39	1.5	i
O=C(Cc1csc(Nc2nc(=S)[nH]c3ccccc23)n1)N1CCN(c2cccc(C(F)(F)F)c2)CC1	-2	21	i	-0.65	1.7	+
Nc1c(C(=O)NCc2ccc(F)cc2)c2nc3ccccc3nc2n1CCCN1CCOCC1	-23	28	i	nt	-0.82	i
O=C(O)c1ccc(CNC(=O)c2ccc(C(F)(F)F)cc2)cc1	0	73*	i	-1.2	0.16	i
O=C(COc1cccc2cccnc12)N/N=C1\SCC(=O)N1CCc1ccccc1	-32	nt	i	-0.17	-0.069	i
CCOCCCNc1nc2c(C)cccn2c(=O)c1/C=C1\SC(=S)N(CC(C)C)C1=O	2	-223	nt	nt	-1.8	+
CCOC(=O)C(C(=O)NCC1CCCO1)C1CCCCC1 (stereo not given)	28*	-146	i	nt	0.73	i
Cc1ccc(OCc2ccc(C(=O)Nc3nc4ccccc4n3Cc3ccccc3)o2)c([N+](=O)[O-])c1	-25	18	i	-0.32	-0.45	i
O=C(Nc1ccccc1)Nc1cccc(C(F)(F)F)c1	-24	20	i	-1.2	1.5	i
CCCCCCOc1ccc(/C(C)=N/NC2=NCCN2)cc1[N+](=O)[O-]	-21	21	i	-7.3	5.7	+
O=C(CS(=O)c1ccccc1[N+](=O)[O-])Oc1ccc(Br)cc1 (stereo not given)	-17	nt	i	-0.09	-0.15	i
O=C(Nc1nccs1)c1cc2c(s1)-c1ccccc1OC2	-26	nt	nt	-1	-1.5	i
CCOC(=O)c1ccc(NC(=O)c2ccc(CO)c(C(=O)NC3CCN(C(=O)OCC)CC3)c2)cc1	-10	nt	i	-0.96	0.049	i
COCCCNC(=S)Nc1cccc2ncccc12	-31	nt	i	0.02	-0.79	i
N=c1n(CCOc2ccccc2)c2ccccc2n1CCN1CCOCC1	1	3	i	-0.46	2.6	+
CC1=CC(C)(C)N(S(=O)(=O)c2ccc(C)cc2)c2ccc(C)cc21	-17	51	i	-2.9	0.62	+
CN(C)S(=O)(=O)Oc1cccc(C(=O)Nc2ccc([N+](=O)[O-])cc2)c1	-18	-7	i	3.4*	0.7	i
COc1ccc2ccccc2c1C(=O)/C=C\c1ccoc1	-4	79*	i	-0.54	-0.71	i
